# According to ChEMBL document CHEMBL1914423, “New imidazo[2,1-b]thiazole derivatives: synthesis, in vitro anticancer evaluation, and in silico studies” (Eur J Med Chem, 2011):
# How the values were obtained:
# Type in all cases: functional
# [1] = tested on: MOLT-4; assay: Anticancer activity against human MOLT4 cells assessed as cell growth at 10^-5 M after 48 hrs by SRB assay; details: MOLT-4, 48 h, read-out: Activity
# [2] = tested on: NCI-H522; assay: Anticancer activity against human NCI-H522 cells assessed as cell growth at 10^-5 M after 48 hrs by SRB assay; details: NCI-H522, 48 h, read-out: Activity
# [3] = tested on: SR; assay: Anticancer activity against human SR cells assessed as cell growth at 10^-5 M after 48 hrs by SRB assay; details: read-out: Activity
# Method in brief: (§1)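 NCI-60 single-dose screen: cells in RPMI 1640 with 5% FBS and 2 mM L-glutamine, plated at 5000–40,000 cells/well by doubling time, and preincubated 24 h at 37 °C. Compound given at one concentration from DMSO stock. Cells TCA-fixed and SRB-stained, absorbance at 515 nm. Percent growth relative to time-zero and untreated controls; inhibition % = 100 − growth %.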
# [4] = tested on: HOP-62; assay: Anticancer activity against human HOP62 cells assessed as cell growth at 10^-5 M after 48 hrs by SRB assay; details: HOP-62, 48 h, read-out: Activity
# Method in brief: (§2)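 NCI-60 single-dose screen at one concentration. Cells grown in RPMI 1640 with 5% FBS and 2 mM L-glutamine, plated at 5000–40,000 cells/well, and pre-incubated 24 h at 37 °C in 5% CO2 before DMSO-dissolved drug was added. Cells fixed with TCA, SRB-stained, absorbance read at 515 nm. Percent growth calculated against time-zero and untreated control plates.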
# [5] = tested on: COLO 205; assay: Anticancer activity against human COLO205 cells assessed as cell growth at 10^-5 M after 48 hrs by SRB assay; details: COLO 205, 48 h, read-out: Activity; method in brief: as §2
# [6] = tested on: HOP-92; assay: Anticancer activity against human HOP92 cells assessed as cell growth at 10^-5 M after 48 hrs by SRB assay; details: HOP-92, 48 h, read-out: Activity; method in brief: as §2
# [7] = tested on: HCT-116; assay: Anticancer activity against human HCT116 cells assessed as cell growth at 10^-5 M after 48 hrs by SRB assay; details: HCT-116, 48 h, read-out: Activity; method in brief: as §2
# [8] = tested on: UACC-257; assay: Anticancer activity against human UACC257 cells assessed as cell growth at 10^-5 M after 48 hrs by SRB assay; details: UACC-257, 48 h, read-out: Activity; method in brief: as §1
# [9] = tested on: RXF 393; assay: Anticancer activity against human RXF393 cells assessed as cell growth at 10^-5 M after 48 hrs by SRB assay; details: RXF 393, 48 h, read-out: Activity
# [10] = tested on: CCRF-CEM; assay: Anticancer activity against human CCRF-CEM cells assessed as cell growth at 10^-5 M after 48 hrs by SRB assay; details: read-out: Activity; method in brief: as §2
# [11] = tested on: BT-549; assay: Anticancer activity against human BT549 cells assessed as cell growth at 10^-5 M after 48 hrs by SRB assay; details: BT-549, 48 h, read-out: Activity; method in brief: as §2
# [12] = tested on: SW-620; assay: Anticancer activity against human SW620 cells assessed as cell growth at 10^-5 M after 48 hrs by SRB assay; details: SW-620, 48 h, read-out: Activity; method in brief: as §1
# [13] = tested on: NCI-H322M; assay: Anticancer activity against human NCI-H322M cells assessed as cell growth at 10^-5 M after 48 hrs by SRB assay; details: read-out: Activity
# [14] = tested on: NCI-H23; assay: Anticancer activity against human NCI-H23 cells assessed as cell growth at 10^-5 M after 48 hrs by SRB assay; details: NCI-H23, 48 h, read-out: Activity
# [15] = tested on: SK-MEL-2; assay: Anticancer activity against human SK-MEL-2 cells assessed as cell growth at 10^-5 M after 48 hrs by SRB assay; details: SK-MEL-2, 48 h, read-out: Activity
# [16] = tested on: M14; assay: Anticancer activity against human M14 cells assessed as cell growth at 10^-5 M after 48 hrs by SRB assay; details: M14, 48 h, read-out: Activity; method in brief: as §2
# [17] = tested on: MCF7; assay: Anticancer activity against human MCF7 cells assessed as cell growth at 10^-5 M after 48 hrs by SRB assay; details: MCF7, 48 h, read-out: Activity; method in brief: as §2
# [18] = tested on: A549; assay: Anticancer activity against human A549 cells assessed as cell growth at 10^-5 M after 48 hrs by SRB assay; details: A549, 48 h, read-out: Activity; method in brief: as §2
# [19] = tested on: SK-MEL-5; assay: Anticancer activity against human SK-MEL-5 cells assessed as cell growth at 10^-5 M after 48 hrs by SRB assay; details: SK-MEL-5, 48 h, read-out: Activity
# [20] = tested on: T47D; assay: Anticancer activity against human T47D cells assessed as cell growth at 10^-5 M after 48 hrs by SRB assay; details: read-out: Activity; method in brief: as §1
# [21] = tested on: EKVX; assay: Anticancer activity against human EKVX cells assessed as cell growth at 10^-5 M after 48 hrs by SRB assay; details: read-out: Activity; method in brief: as §2
# [22] = tested on: UO-31; assay: Anticancer activity against human UO31 cells assessed as cell growth at 10^-5 M after 48 hrs by SRB assay; details: UO-31, 48 h, read-out: Activity; method in brief: as §1
# [23] = tested on: MDA-MB-231; assay: Anticancer activity against human MDA-MB-231 cells assessed as cell growth at 10^-5 M after 48 hrs by SRB assay; details: MDA-MB-231, 48 h, read-out: Activity; method in brief: as §2
# [24] = tested on: NCI/ADR-RES; assay: Anticancer activity against human NCI/ADR-RES cells assessed as cell growth at 10^-5 M after 48 hrs by SRB assay; details: read-out: Activity
# [25] = tested on: SF-539; assay: Anticancer activity against human SF539 cells assessed as cell growth at 10^-5 M after 48 hrs by SRB assay; details: SF-539, 48 h, read-out: Activity
# [26] = tested on: HT-29; assay: Anticancer activity against human HT-29 cells assessed as cell growth at 10^-5 M after 48 hrs by SRB assay; details: HT-29, 48 h, read-out: Activity; method in brief: as §2
# [27] = tested on: NCI-H460; assay: Anticancer activity against human NCI-H460 cells assessed as cell growth at 10^-5 M after 48 hrs by SRB assay; details: NCI-H460, 48 h, read-out: Activity
# [28] = tested on: IGROV-1; assay: Anticancer activity against human IGROV1 cells assessed as cell growth at 10^-5 M after 48 hrs by SRB assay; details: IGROV-1, 48 h, read-out: Activity; method in brief: as §2
# [29] = tested on: OVCAR-4; assay: Anticancer activity against human OVCAR4 cells assessed as cell growth at 10^-5 M after 48 hrs by SRB assay; details: OVCAR-4, 48 h, read-out: Activity
# [30] = tested on: MDA-MB-468; assay: Anticancer activity against human MDA-MB-468 cells assessed as cell growth at 10^-5 M after 48 hrs by SRB assay; details: MDA-MB-468, 48 h, read-out: Activity
# [31] = tested on: SNB-19; assay: Anticancer activity against human SNB19 cells assessed as cell growth at 10^-5 M after 48 hrs by SRB assay; details: SNB-19, 48 h, read-out: Activity
# [32] = tested on: UACC-62; assay: Anticancer activity against human UACC62 cells assessed as cell growth at 10^-5 M after 48 hrs by SRB assay; details: UACC-62, 48 h, read-out: Activity; method in brief: as §1
SMILES,growth at 10 µM [1] [%],growth at 10 µM [2] [%],growth at 10 µM [3] [%],growth at 10 µM [4] [%],growth at 10 µM [5] [%],growth at 10 µM [6] [%],growth at 10 µM [7] [%],growth at 10 µM [8] [%],growth at 10 µM [9] [%],growth at 10 µM [10] [%],growth at 10 µM [11] [%],growth at 10 µM [12] [%],growth at 10 µM [13] [%],growth at 10 µM [14] [%],growth at 10 µM [15] [%],growth at 10 µM [16] [%],growth at 10 µM [17] [%],growth at 10 µM [18] [%],growth at 10 µM [19] [%],growth at 10 µM [20] [%],other results
COc1cccc(-c2nc3sccn3c2-c2ccnc(NCCNC(=O)c3ccccc3O)n2)c1,59.1,61.7,95,114,107,75.5,69.7,78.7,78.9,34.7,81.6,119,95.6,93.4,80.7,46.9,88.5,82.5,48.6,60.1,growth at 10 µM [21]: 98.9%; growth at 10 µM [22]: 48.6%; growth at 10 µM [23]: 89.4%; growth at 10 µM [24]: 54.6%; growth at 10 µM [25]: 98%; growth at 10 µM [26]: 96.4%; growth at 10 µM [27]: 92.1%; growth at 10 µM [28]: 60.9%; growth at 10 µM [29]: 116%; growth at 10 µM [30]: 102%; growth at 10 µM [31]: 118%; growth at 10 µM [32]: 36.8%
COc1cccc(-c2nc3sccn3c2-c2ccnc(NCCNC(=O)c3cccc(C(F)(F)F)c3)n2)c1,48,48.8,63.2,99.5,46.1,106,56.9,78.4,60.5,39.3,78.1,103,102,70.7,77,46.5,78.8,56,48.4,46.7,growth at 10 µM [21]: 76.2%; growth at 10 µM [22]: 39.5%; growth at 10 µM [23]: 77.6%; growth at 10 µM [24]: 38.4%; growth at 10 µM [25]: 88.3%; growth at 10 µM [26]: 49.8%; growth at 10 µM [27]: 74.3%; growth at 10 µM [28]: 53.4%; growth at 10 µM [29]: 89%; growth at 10 µM [30]: 71.1%; growth at 10 µM [31]: 102%; growth at 10 µM [32]: 30.1%
COc1cccc(-c2nc3sccn3c2-c2ccnc(NCCNC(=O)c3cc(C(F)(F)F)cc(C(F)(F)F)c3)n2)c1,67.6,78.4,78.1,109,93.4,38.5,69.1,99.6,51.2,69.9,86.2,119,95.5,102,81.8,79.3,72.5,81.2,75,77,growth at 10 µM [21]: 84.4%; growth at 10 µM [22]: 61.2%; growth at 10 µM [23]: 82.9%; growth at 10 µM [24]: 72.7%; growth at 10 µM [25]: 88.3%; growth at 10 µM [26]: 69.8%; growth at 10 µM [27]: 92.2%; growth at 10 µM [28]: 81.5%; growth at 10 µM [29]: 103%; growth at 10 µM [30]: 95.6%; growth at 10 µM [31]: 99.2%; growth at 10 µM [32]: 70.3%
